# Source: article PMC12188530 (RSC Advances, 2025)
# Counter-ions that a name gives are not always drawn.
# Legend:
# [1] = tested on: S. aureus ATCC 43300; assay: MIC and MBC by micro broth dilution; type: cell-based, Staphylococcus aureus
# [2] = tested on: S. aureus ATCC 43300; assay: Time-kill kinetics; type: cell-based, Staphylococcus aureus; settings: 2 × MIC; for re-growth of the bacteria: after 24 hours; for log reduction in CFU: within 2 to 4 hours
# Summary of the method: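 Culture grown to OD600 0.5 (5 × 10^8 CFU mL−1), then diluted 1000-fold in CA-MHB. Test compound added at 2 × MIC, with ciprofloxacin (2 × MIC) and untreated controls. Incubated at 37 °C with 200 rpm shaking and sampled at 0, 2, 4, 8, 12 and 24 h. Samples plated on MHA for 24 h at 37 °C, and CFU mL−1 determined. Run in triplicate.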
# [3] = tested on: S. aureus ATCC 43300 biofilm; assay: Biofilm growth inhibition assay; type: cell-based, Staphylococcus aureus; settings: at MIC, 24 hours
# Summary of the method: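 S. aureus grown in TSB at 37 °C for 24 h, then diluted 1:100 in TSB with 0.1% glucose. […] Planktonic cells removed, wells PBS-washed, dried 10 min and stained with 0.1% crystal violet (10 min, 25 °C). Stain solubilized in 33% acetic acid (30 min, RT, shaking) and read at A600. Percent inhibition calculated against untreated control, in triplicate with three biological replicates.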
# [4] = tested on: S. aureus ATCC 43300 invasion in macrophage (THP1); assay: Macrophage invasion assay; type: cell-based, Staphylococcus aureus; settings: THP1, MIC and 2 × MIC
# [5] = Cytotoxicity assay; type: cell-based; settings: human, HepG2 cells
# [6] = tested on: S. aureus ATCC 43300; assay: Thigh infection in a neutropenic mouse; type: in vivo; settings: BALB/C mice, group n = 4, 100 mg kg^−1 oral
# Summary of the method: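 Female BALB/c mice, 6–8 weeks old, n = 4 per group, made neutropenic with cyclophosphamide i.p. (150 mg kg−1 on day −4, 100 mg kg−1 on day −1). Right thigh infected i.m. with 5 × 10^5 CFU per mouse. At 4 h, test compound given orally at 100 mg kg−1, alongside vancomycin 100 mg kg−1 oral and a sunflower oil vehicle group. At 24 h, thighs homogenized in PBS and CFU plated on MHA, in triplicate per mouse.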
# [7] = biological target: T1, S. aureus ATCC 43300 Sortase A (Staphylococcus aureus, UniProt Q2FV99); assay: Sortase A activity assay by FRET; type: biochemical
# T1 sequence (Q2FV99 60-206): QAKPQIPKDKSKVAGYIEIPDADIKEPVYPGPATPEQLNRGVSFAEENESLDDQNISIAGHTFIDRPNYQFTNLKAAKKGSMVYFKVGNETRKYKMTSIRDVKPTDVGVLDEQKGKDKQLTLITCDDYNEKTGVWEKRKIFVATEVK
# [8] = biological target: T2, Sortase A (Staphylococcus aureus, UniProt Q2FV99); assay: Fluorescence quenching assay; type: binding; settings: compounds 0 to 128 μg mL^−1
# T2 sequence (Q2FV99 60-206): T1 sequence (Q2FV99 60-206)
# [9] = tested on: S. aureus ATCC 43300 membrane potential; assay: Membrane potential perturbation assay; type: cell-based, Staphylococcus aureus; settings: MIC and 2 × MIC
# Summary of the method: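 Cells pelleted at 2400×g for 10 min and resuspended in PBS at OD600 1.0. DiOC2(3) added to 30 μM final. Cells mixed with test compound at MIC and 2 × MIC. CCCP served as positive control and untreated cells as negative control; n = 3, mean ± SD.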
# [10] = Staphylococcus aureus, ATCC43300, 18 h, S. aureus ATCC 43300, MHB, 37 °C, 18 hours
# [11] = Staphylococcus aureus, ATCC43300, 18 h
Compound,"MIC [1, 10]",re-growth of the bacteria [2],log reduction in CFU [2],biofilm growth inhibition [3],S. aureus ATCC 43300 invasion of macrophages [4],"viability at 24 h, 1 × MIC [5]","viability at 24 h, 2 × MIC [5]",death during the experiment [6],"MBC [1, 11]","MIC [1, 11]",inhibition at 128 µg/mL [7],log reduction in colony-forming units (CFU) from the initial inoculum [2],time within which the bacteria were eliminated [2],"MIC ([1]; S. aureus ATCC 43300, MHB, 37 °C, 18 hours)",dose-dependent quenching of Sortase A fluorescence intensity [8],inhibitory activity against the enzyme (in words) ([7]; FRET assay),membrane potential disruption [9],% inhibition ([7]; concentration 128 μg mL^−1)
CN1CCN(CCCN2c3ccccc3Sc3ccc(Cl)cc32)CC1 [Prochlorperazine dimaleate],32 µg/mL,re-growth of the bacteria was observed after 24 hours,~2 log,67%,successfully reduced MRSA invasion of macrophages at 2 × MIC,86%,~50%,One BALB/C died during the experiment,–,–,–,–,–,–,–,–,–,–
c1ccc2c(c1)Sc1ccccc1N2CC1CN2CCC1CC2 (centres unmarked) [Mequitazine],–,–,–,95%,–,30%,–,–,128 µg/mL,64 µg/mL,64%,≥ 3 log,12 to 24 h,–,–,–,–,–
CN(C)CCCN1c2ccccc2Sc2ccc(C(F)(F)F)cc21 [Triflupromazine hydrochloride],32 µg/mL,re-growth of the bacteria was observed after 24 hours,~2 log,19%,–,63%,–,–,–,–,48%,–,–,–,–,–,–,–
CN(C)CCCN1c2ccccc2Sc2ccc(Cl)cc21 [Chlorpromazine hydrochloride],32 µg/mL,re-growth of the bacteria was observed after 24 hours,–,93%,–,28%,–,–,–,–,49%,≥ 3 log,8 to 12 h,–,–,–,–,–
CN(C)C(=O)C(CCN1CCC(O)(c2ccc(Cl)cc2)CC1)(c1ccccc1)c1ccccc1 [Loperamide hydrochloride],32 µg/mL,re-growth of the bacteria was observed after 24 hours,–,95%,–,84%,–,–,128 µg/mL,–,–,≥ 3 log,8 to 12 h,64 µg/mL,except loperamide hydrochloride,except loperamide hydrochloride,significant reduction only at 2 × MIC,–
O.O=c1c(O)c(-c2ccc(O)c(O)c2)oc2cc(O)cc(O)c12 [Quercetin hydrate],–,–,–,–,–,–,–,–,–,–,–,–,–,–,–,–,–,73%
CCOC(=O)C1=C(COCCN)NC(C)=C(C(=O)OC)C1c1ccccc1Cl (centres unmarked) [Amlodipine besylate],64 µg/mL,–,–,40%,–,60%,–,–,128 µg/mL,–,57%,≥ 3 log,4 to 24 h,–,–,–,–,–
